An excerpt weighted towards active compounds, which were near 1.4% of everything screened.
NR2E3 ag-1: NR2E3 agonists in two-hybrid cells, primary screen, cell-based, luminescence, CHO-S, Gal4-NCOR/VP16-NR2E3. Photoreceptor-specific nuclear receptor (Homo sapiens), Q9Y5X4. luciferase. inhibition of corepressor binding, % at 3.98 µM. 360,000 compounds, 0.35% hits;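 active = inhibition above the mean of all tested compounds plus 3 SD, cut at about 70% in these data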;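 also: higher means lower luciferase signal from less NR2E3 corepressor binding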
PG9 binder: binders of HIV-1 gp120 antibody PG9, primary screen, biochemical, TR-FRET; inhibition, % at 6.7 µM; 360,000 compounds, 0.43% hits; TR-FRET gp120-PG9 antibody binding; HIV-1 gp120 / PG9 antibody interaction; in the data active = inhibition above about 8.5%
NR2E3 ag-2: inhibitors of NR2E3-RetCOR corepressor binding, primary screen, NR2E3 agonist project, biochemical, TR-FRET, GST-NR2E3, biotin-RetCOR | Photoreceptor-specific nuclear receptor (Homo sapiens), Q9Y5X4 | 1536-well | inhibition of corepressor binding, % at 4.78 µM | 320,000 compounds, 0.12% hits;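 active = percent inhibition above the cutoff of mean plus 3 SD of all tested compounds, set per screening campaign, cut at about 20% in these data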
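Material: NR2E3–RetCOR corepressor complex | Quantity: 1.35 nM GST-tagged NR2E3 final | Schedule: 5 h at 4 °C | Replication: Singlicate compound wells | Reagent: RetCOR corepressor, biotinylated, 7 nM | Controls: Biotin wells as high control, 0.6% DMSO wells as low control | Signal: TR-FRET, Eu(K)-anti-GST donor, streptavidin-D2 acceptor, ex 340, em 617/671 nm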
Rev-erbA mod: modulators of Rev-erb alpha DNA binding, primary screen, biochemical, FITC-DNA, fluorescence polarization, uHTS; Nuclear receptor subfamily 1 group D member 1 (Homo sapiens), P20393; Rev-erbα–FITC-DNA binding, 90 min; activity, % at 10 µM; 370,000 compounds, 0.79% hits; AID 1259318, 2017;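 active = activity above about 14%, limit read from the data; passing the limit was not always enough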
Target sequence (P20393 whole entry, looked up): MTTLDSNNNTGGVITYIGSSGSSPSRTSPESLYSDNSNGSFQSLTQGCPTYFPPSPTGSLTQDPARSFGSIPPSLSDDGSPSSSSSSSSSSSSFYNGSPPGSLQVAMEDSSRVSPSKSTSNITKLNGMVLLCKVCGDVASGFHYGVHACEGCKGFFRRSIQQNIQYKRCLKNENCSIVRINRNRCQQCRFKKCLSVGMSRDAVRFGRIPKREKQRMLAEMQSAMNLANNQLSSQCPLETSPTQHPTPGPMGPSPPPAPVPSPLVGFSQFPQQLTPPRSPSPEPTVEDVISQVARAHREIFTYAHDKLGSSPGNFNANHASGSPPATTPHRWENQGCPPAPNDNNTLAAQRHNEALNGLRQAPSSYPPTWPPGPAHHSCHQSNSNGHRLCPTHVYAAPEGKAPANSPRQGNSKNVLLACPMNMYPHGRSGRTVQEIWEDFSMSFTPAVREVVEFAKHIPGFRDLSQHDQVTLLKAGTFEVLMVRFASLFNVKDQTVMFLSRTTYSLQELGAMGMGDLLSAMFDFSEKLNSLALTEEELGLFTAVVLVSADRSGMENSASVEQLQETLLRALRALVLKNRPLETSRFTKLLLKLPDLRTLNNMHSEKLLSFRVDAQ
PG9 binder conf: binders of anti-gp120 antibody PG9, confirmation, biochemical, TR-FRET; shares compounds with PG9 binder; TR-FRET PG9 antibody binding; 1,500 compounds, 90% hits; inhibition, % at 6.7 µM; in the data active = inhibition above about 9%
PGV04 Ab binding: binders of control antibody PGV04, counter-screen for PG9 antibody binder project, biochemical, TR-FRET, distinct HIV envelope site. shares compounds with PG9 binder. TR-FRET PGV04 antibody-gp120 binding. inhibition, % at 6.7 µM. 1,500 compounds, 95% hits; in the data active = inhibition above about 9.5%
Rev-erbA confirm: modulators of Rev-erb alpha DNA binding, confirmation, biochemical, FITC-DNA, fluorescence polarization, single point; shares compounds with Rev-erbA mod; 90 min; activation, % at 25 µM; 3,000 compounds, 61% hits;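 active = activation at or above a set limit, or at least 3 SD above the negative control mean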
RORg counter: modulation of RORgamma DNA binding, dose response, counter-screen for Rev-erb alpha modulator project, biochemical, fluorescence polarization, FITC-DNA; IC50, µM; 910 compounds, 8% hits; shares compounds with Rev-erbA mod; purified RORgamma protein-FITC-DNA binding;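 active = Compounds whose fitted half-maximal concentration for disrupting protein-DNA binding is below 10 micromolar; the record names Rev-erb in its text, so the target is in doubt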
Each line names hits and unclear results; the compound was inactive in the other large screens (follow-up assays come after a bar, where shown).

COc1cccc(-c2nnc3sc(-c4cccs4)nn23)c1	PG9 binder 39, Rev-erbA mod 41 | PG9 binder conf 33 | PGV04 Ab binding 57 | Rev-erbA confirm inactive
COC(=O)c1c(NC(C)=O)sc(C(=O)Nc2ccccc2F)c1C	PG9 binder 31, Rev-erbA mod 26 | PG9 binder conf 36 | PGV04 Ab binding 45 | Rev-erbA confirm 21
C=CCN(C(=O)CSc1nc2ccsc2c(=O)n1Cc1ccc(C(=O)O)cc1)c1ccccc1	none (no result: NR2E3 ag-2)
COc1cc(NC(=O)CCn2c(=S)[nH]c3ccccc3c2=O)cc(OC)c1OC	PG9 binder 81, Rev-erbA mod 27 (no result: NR2E3 ag-2) | PG9 binder conf 79 | PGV04 Ab binding 81 | Rev-erbA confirm 36 | RORg counter inactive
CC(C)(C)c1ccc(S(=O)(=O)NC(=O)C2(C)CCN2C(=O)C2CCCCC2)cc1 (stereo not drawn)	none (no result: NR2E3 ag-2)
CCCCSc1nc(SCC(=O)NCc2ccco2)c2c3c(sc2n1)COC(C)(CC)C3 (stereo not drawn)	PG9 binder 12, Rev-erbA mod 40 | PG9 binder conf 10 | PGV04 Ab binding 17 | Rev-erbA confirm 28
O=C(CCCCCn1c(=S)[nH]c2ccc(N3CCOCC3)cc2c1=O)NCc1ccc2c(c1)OCO2	PG9 binder 21, Rev-erbA mod 22 | PG9 binder conf 17 | PGV04 Ab binding 24 | Rev-erbA confirm inactive
Cc1onc(C(=O)N2CCN(C(c3ccc(F)cc3)c3ccc(F)cc3)CC2)c1[N+](=O)[O-]	none (no result: NR2E3 ag-1, PG9 binder, NR2E3 ag-2)
COc1ccc(-n2ncc3c(NCc4ccc5c(c4)OCO5)ncnc32)cc1	PG9 binder 16, Rev-erbA mod 25 | PG9 binder conf inactive | PGV04 Ab binding inactive | Rev-erbA confirm inactive
COc1cc(-c2ccc3c(=O)c4ccccc4sc3c2)cc(OC)c1OC	PG9 binder 17, Rev-erbA mod 76 (no result: NR2E3 ag-2) | PG9 binder conf 20 | PGV04 Ab binding 31 | Rev-erbA confirm 49 | RORg counter inactive
Cc1cc2cc(CN(Cc3ccc4c(c3)OCO4)C(=O)c3cnccn3)c3nnnn3c2cc1C	none
COc1ccc(-c2ccc(C#N)c(SCC(=O)OCc3ccccc3)n2)cc1OC	none
O=C(Nc1ccc2oc(-c3cccc(F)c3)nc2c1)c1ccccc1F	PG9 binder 16, Rev-erbA mod 82 | PG9 binder conf 40 | PGV04 Ab binding 59 | Rev-erbA confirm 42 | RORg counter inactive
Cc1ccc(-n2nc3c(N4CCC(C(=O)NCCc5cccs5)CC4)nnc(C)c3c2C)cc1	PG9 binder 12, Rev-erbA mod 30 | PG9 binder conf 25 | PGV04 Ab binding 36 | Rev-erbA confirm 36 | RORg counter inactive
CCC(C(=O)NC1CCCC1)N(C(=O)c1snc(C(N)=O)c1N)c1ccc(OC)cc1 (stereo not drawn)	PG9 binder 34, Rev-erbA mod 18 | PG9 binder conf 15 | PGV04 Ab binding 41 | Rev-erbA confirm inactive
COc1ccc(S[C@]2(C(=O)N(C)C)CC(=O)N(C(=O)CCc3ccccc3)[C@@H]2c2ccc(OC)cc2)cc1	none (no result: NR2E3 ag-1, PG9 binder, NR2E3 ag-2)
O=C(Nc1ccon1)c1sc2cc(Cl)ccc2c1Cl	Rev-erbA mod 25 | Rev-erbA confirm inactive
COc1ccc(S(=O)(=O)NC(=O)C2(C)CCN2C(=O)Cc2cc(C)cc(C)c2)cc1 (stereo not drawn)	none (no result: NR2E3 ag-2)
COC(=O)c1cn(NC(=O)C2CCC(C)CC2)c(=O)c2ccccc12 (stereo not drawn)	none
CN1CCCN(S(=O)(=O)c2ccc3c(c2)n(C)c(=O)c(=O)n3C)CC1	none (no result: NR2E3 ag-1, PG9 binder, NR2E3 ag-2)
COc1ccc(-c2c(C)nc3c(-c4ccsc4)cnn3c2N)cc1	PG9 binder 36, Rev-erbA mod 108 | PG9 binder conf inactive | PGV04 Ab binding 16 | Rev-erbA confirm 66 | RORg counter inactive
O=C(O)CSc1nnnn1-c1ccc2c(c1)OCCO2	none
CCCCN(C)c1c(C)nc2ccc(C(=O)N(CC)CCN(C)C)cn12	none (no result: NR2E3 ag-2)
CCCCNC(=O)C1(C)CCN1Cc1cccc2c(OC)cc(C(=O)OCC)cc12 (stereo not drawn)	none (no result: NR2E3 ag-2)
COc1cc2cc(Br)cc(Br)c2nc1C	PG9 binder 47, Rev-erbA mod 37 | PG9 binder conf 40 | PGV04 Ab binding 54 | Rev-erbA confirm 22
CCOc1ccc(NC(=O)CNC(=O)c2nn(-c3ccc(OC)c(OC)c3)c(=O)c3ccccc23)cc1	PG9 binder 40, Rev-erbA mod 111 | PG9 binder conf 23 | PGV04 Ab binding 61 | Rev-erbA confirm 91 | RORg counter inactive
O=C(c1cc(Br)cc(Br)c1)N1CCC(Oc2cccnc2)CC1	none (no result: NR2E3 ag-1, PG9 binder, NR2E3 ag-2)
CC(=O)Nc1ccc(C(=O)CSc2cc(C)c3cccc(C)c3n2)cc1	PG9 binder 17, Rev-erbA mod 37 | PG9 binder conf 23 | PGV04 Ab binding 48 | Rev-erbA confirm 30
COc1ccc(-c2cc(-c3ccccc3)c(C#N)c(SCC(=O)Nc3ncc(C)s3)n2)cc1	PG9 binder 27, Rev-erbA mod 26 | PG9 binder conf inactive | PGV04 Ab binding 10 | Rev-erbA confirm 42 | RORg counter inactive
Cc1ccc(CSc2nc3ccncc3n2CC(=O)Nc2cc(C)cc(C)c2)cc1	PG9 binder 25, Rev-erbA mod 81 | PG9 binder conf 32 | PGV04 Ab binding 50 | Rev-erbA confirm 34 | RORg counter 0.26
COC(=O)[C@]12C[C@H](CC(=O)NCc3ccc(OC)c(OC)c3)C(=O)N(CCC3=CCCCC3)C1=C[C@H](COCc1ccccc1)O[C@@H]2C	none (no result: NR2E3 ag-1, NR2E3 ag-2)
COC(=O)c1ccc2nc(NC(=O)CCS(=O)(=O)c3ccccc3)sc2c1	PG9 binder 15, Rev-erbA mod 43 | PG9 binder conf 25 | PGV04 Ab binding 36 | Rev-erbA confirm 18
CCC(C)n1c(=O)c(C(=O)Nc2ccccc2S(N)(=O)=O)c(O)c2ccccc21 (stereo not drawn)	PG9 binder 14, Rev-erbA mod 54 | PG9 binder conf 14 | PGV04 Ab binding 23 | Rev-erbA confirm 31
O=C(NCc1ccc(C(F)(F)F)cc1)c1ccc(-c2ccc(F)c(F)c2)c2ccoc12	none (no result: NR2E3 ag-2)
CCc1nc2ccc(C(=O)N3CCN(C(=O)c4ccco4)CC3)cn2c1N(C)C(=O)COc1ccccc1	none (no result: NR2E3 ag-2)

Screening data: PubChem BioAssay, several laboratories
